Measurements from different studies.
Protocols differ between the studies behind these lines.
Target: Tyrosine-protein kinase Srms (SRMS, Homo sapiens, UniProt Q9H3Y6)
Tested at: 1 µM

| SMILES | assay | remaining binding |
| --- | --- | --- |
| CC1CCCN1c1nccc(-c2cnn3ncccc23)n1 (stereo not shown) | binding | 100% |
| COc1cnc(Nc2cccc(S(N)(=O)=O)c2)nc1N1CCN(c2ccccc2)C(=O)C1 | binding, competition with immobilised ligand | 90% |
| O=C(N1CCS(=O)(=O)CC1)N1C[C@H](c2ccc(OC(F)(F)F)cc2)C[C@H](c2nc(C3CC3)no2)C1 | cell-free assay, competition with immobilised ligand | 100% |
| CCN1CCN(Cc2ccc(C(=O)Nc3ccc(C)c(Oc4ccc5c(c4)CC(=O)N5)c3)cc2C(F)(F)F)CC1 | binding, competition with immobilised ligand | 100% |
| C[C@H]1CCN(c2nccc(-c3cnn4ncccc34)n2)C1 | binding | 71% |
| O=C(c1ccc(Nc2ncc(Cl)c(-c3ccc(Cl)s3)n2)cc1)N1CCC(N2CCCC2)CC1 | binding, competition with immobilised ligand | 98% |
| Cc1cnn2ncc(-c3ccnc(N(C)C)n3)c2c1 | binding | 100% |
| C=CC(=O)N1CCC(C(=O)NCC(=O)N2CCN(c3nc(-c4cnc(N)nc4C(F)F)nc(N4CCOCC4)n3)CC2)CC1 | binding, competition with immobilised ligand | 72% |
| CCOCCn1cc(C(=O)Nc2ccc(-n3nc(-c4cccnc4)cc3C(F)(F)F)cn2)ccc1=O | cell-free assay, competition with immobilised ligand | 79% |
| O=C(NCCCN1CCOCC1)c1ccc(Nc2nccc(-c3cc4ccccc4s3)n2)cc1 | binding, competition with immobilised ligand | 100% |
| CN(C)c1ncc(F)c(-c2cnn3ncccc23)n1 | binding | 81% |
| CNC(=O)[C@@H]1CC[C@@H](n2c(-c3ccc4cnccc4c3)nc3ccc(C(=O)NCc4cccc(C(N)=O)c4)cc32)C1 | binding, competition with immobilised ligand | 97% |
| CSc1cccnc1N1CCN(Cc2nc3ccccc3[nH]2)CC1 | cell-free assay, competition with immobilised ligand | 100% |
| O=C(NCC1CCOCC1)c1n[nH]cc1NC(=O)c1c(F)cccc1F | binding, competition with immobilised ligand | 100% |
| CCCOc1ccc([C@@H]2[C@@H](C(=O)O)[C@H](c3ccc4c(c3)OCO4)CN2CC(=O)Nc2c(CC)cccc2CC)cc1 | cell-free assay, competition with immobilised ligand | 90% |
| N[C@@H]1CCN(c2nccc(-c3cnn4ncccc34)n2)C1 | binding | 100% |
| CC(C)(O)c1cncc(-c2nc3ccc(F)cc3n2C2CC2)c1 | cell-free assay, competition with immobilised ligand | 100% |
| Cc1cnc(Nc2ccc(C(=O)N3CCC(N4CCCC4)CC3)cc2)nc1-c1cc2ccccc2s1 | binding, competition with immobilised ligand | 68% |
| O=C(Nc1cccnn1)N1CC(C/C=C/c2cncc(Oc3ccc(C(F)(F)F)cn3)n2)C1 | cell-free assay, competition with immobilised ligand | 67% |
| CN(CCCC(F)(F)F)c1nccc(-c2cnn3ncccc23)n1 | binding | 100% |
| CCC(=N\O)/C(C)=C/c1ccc(F)cc1 | cell-free assay, competition with immobilised ligand | 76% |
| Nc1ncc2c(n1)-c1c([nH]c3ccc(C#CC4CC4)cc13)CCCC2 | binding, competition with immobilised ligand | 92% |
